Compound activity: PubChem BioAssay, Broad Institute
Shown is part of a subset that was picked to be rich in hits.
T cruzi HTS = intracellular Trypanosoma cruzi inhibition; intracellular Trypanosoma cruzi in host cells, plate reader; activity score (inhibition), % at 5.01 µM; hit rate 4.9% among 22,000; AID 651903; in the data active = activity score above about 55%; inconclusive = no clear call, values can overlap the other calls;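 note: parasites and compound incubated about four days before reading; 0% = median of neutral control wells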
YB-1 expr inh = YB-1 expression inhibition | U2OS, qRT-PCR YB-1 vs CDIP delta delta Cp, 16 h; hits give high values; zero = DMSO, each unit about twofold | delta delta Cp (YB-1 minus CDIP) (test concentration not listed) | hit rate 0.37% among 30,000 | AID 434959;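 active = delta delta Cp rounded down to an integer at or above 3, about 3 SD of DMSO wells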;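 note: higher means less YB-1 transcript or more CDIP transcript relative to DMSO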
INS-1E ATP HTS = rescue of cytokine-induced death in INS-1E beta cells. INS-1E cytokine-induced death, ATP luminescence, 48 h; normalised: neutral wells 0, positive control 100. protection from cytokine-induced ATP loss, % at 10 µM. hit rate 0.1% among 20,000. AID 488910;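 active = mean replicate protection from cytokine-induced ATP loss at least 50% and at least 75% of replicates each reaching 50%; inconclusive = meets only one of the two criteria, mean or replicate share; inactive = fails both the mean and replicate share criteria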
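Assay system – rat INS-1E insulinoma cell line · Quantity – 8000 cells per well · Buffer or medium – RPMI without phenol red, 5% FBS · Schedule – 48 h co-treatment, 10 min post-lysis read · Technique – luminescent ATP assay (CellTiter-Glo)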
* marks the source's active call; other numbers are inactive results; ? = inconclusive; . = not tested or not shown.

SMILES | T cruzi HTS | YB-1 expr inh | INS-1E ATP HTS
CC(C)(C)C1CCc2c(sc3nc(-c4cccs4)oc(=O)c23)C1 (stereo not drawn) | . | -0.24 | .
CC(C)S(=O)(=O)NC[C@@H]1CCCN(Cc2cccc(OCCO)c2)C1 | . | 0.96 | .
Cc1cc(O)c(C)c2c1Oc1c(C)c(O)cc(C)c1C(=O)O2 | . | -0.68 | .
Cc1cccc(CN(C)C[C@@H]2Oc3ncc(-c4ccc(F)cc4)cc3C(=O)N([C@H](C)CO)C[C@@H]2C)c1 | 34 | 0.1 | .
OC(c1ccccc1)c1oc2ccccc2c1-c1cnn(-c2ccccc2)c1 (stereo not drawn) | . | -0.29 | .
C[C@@H]1CN([C@@H](C)CO)C(=O)c2cccc(NC(=O)CCCCCC(=O)Nc3ccccc3N)c2O[C@@H]1CN(C)Cc1ccc(C(F)(F)F)cc1 | 41 | -0.47 | 9
O=C(c1ccccc1)N1Cc2ccccc2[C@@H]2OC(c3ccc(OCCCO)cc3)=N[C@]2(CCS(=O)(=O)c2ccccc2)C1=O | . | -0.48 | .
COc1ccc(S(=O)(=O)Nc2ccc3c(c2)C(=O)N([C@H](C)CO)C[C@H](C)[C@@H](CN(C)Cc2ccc(Oc4ccccc4)cc2)O3)cc1 | 42 | 14* | -16
C[C@H]1CN([C@@H](C)CO)C(=O)c2cccc(NC(=O)NC3CCCCC3)c2O[C@H]1CN(C)Cc1ccc(-c2ccccc2)cc1 | -29 | -0.2 | -19
COCCCNC(=O)[C@@]1(Cc2ccccc2I)c2ccccc2C(=O)N(Cc2ccccc2OC)[C@H]1c1ccc(CO)cc1 | . | -0.38 | .
C[C@@H]1CN([C@@H](C)CO)C(=O)c2cc(NC(=O)Nc3cccc4ccccc34)ccc2O[C@@H]1CN(C)Cc1ccc(Cl)c(Cl)c1 | 52 | 0.19 | .
Cc1noc(C)c1S(=O)(=O)Nc1ccc2c(c1)C(=O)N([C@H](C)CO)C[C@@H](C)[C@@H](CN(C)Cc1ccc(Cl)c(Cl)c1)O2 | 5 | -0.044 | -8
C[C@H](CO)N1C[C@H](C)[C@H](CN(C)Cc2ccc(C(=O)Nc3ccccc3N)cc2)Oc2ccc(NC(=O)C3CCCCC3)cc2CC1=O | 61* | -0.28 | 29
COc1ccc(CN(C)C[C@@H]2Oc3ccc(NS(=O)(=O)c4ccc(C)cc4)cc3CC(=O)N([C@@H](C)CO)C[C@@H]2C)cc1 | 46 | -0.13 | -1
C[C@H](CO)N1C[C@H](C)[C@H](CN(C)Cc2ccc(C(=O)Nc3ccccc3N)cc2)Oc2c(NS(=O)(=O)c3ccc(Cl)cc3)cccc2C1=O | 53 | -0.07 | -6
C[C@@H]1CN([C@H](C)CO)C(=O)Cc2cc(NC(=O)Nc3ccc(F)cc3)ccc2O[C@H]1CN(C)Cc1ccc(-c2ccccc2)cc1 | 74* | 0.13 | -72
C[C@@H]1CN([C@H](C)CO)C(=O)c2cccc(NC(=O)Nc3ccccc3)c2O[C@H]1CN(C)Cc1ccc(C(=O)Nc2ccccc2N)cc1 | 76* | -0.0013 | 4
C[C@H](CO)N1C[C@H](C)[C@H](CN(C)S(=O)(=O)c2cccs2)Oc2ncc(C#Cc3cccc(F)c3)cc2C1=O | 71* | -0.43 | .
C[C@H]1CN([C@@H](C)CO)C(=O)c2cccc(NC(=O)c3ccncc3)c2O[C@H]1CN(C)C(=O)NC1CCCCC1 | 71* | 0.38 | 1
O=C(O)c1ccccc1S(=O)c1ccc(Cl)cc1 (stereo not drawn) | . | -0.018 | .
C[C@H]1CN([C@@H](C)CO)C(=O)Cc2cc(NS(=O)(=O)c3ccccc3)ccc2O[C@@H]1CN(C)Cc1ccc(C(F)(F)F)cc1 | 67* | 0.18 | 11
Cc1noc(C)c1S(=O)(=O)Nc1ccc2c(c1)CC(=O)N([C@@H](C)CO)C[C@H](C)[C@H](CN(C)Cc1ccc(-c3ccccc3)cc1)O2 | 19 | 0.034 | -12
C[C@@H]1CN([C@H](C)CO)C(=O)Cc2cc(NC(=O)Nc3ccccc3)ccc2O[C@H]1CN(C)Cc1ccc(Oc2ccccc2)cc1 | 49 | 0.091 | -46
C[C@H]1CN([C@@H](C)CO)C(=O)Cc2cc(NS(C)(=O)=O)ccc2O[C@@H]1CN(C)Cc1ccc(Cl)c(Cl)c1 | 64* | 0.27 | 3
[N-]=[N+]=NCc1ccccc1C[C@]1(C(=O)N2CCOCC2)N=C(c2ccc(OCCCO)cc2)O[C@H]1c1ccccc1 | . | 0.3 | .
SMILES | T cruzi HTS | YB-1 expr inh | INS-1E ATP HTS
Cc1nn(-c2ccccc2)c(N)c1C(N)=S | . | 0.061 | .
COc1ccc2c(c1)c(C(=O)ON1C(=O)CCC1=O)c(C)n2C1CC1 | . | 3.8* | .
O=C(NO)c1cccc(C(=O)N/N=C/c2ccoc2)c1 | -23 | -0.13 | 1
C[C@@H]1CN([C@@H](C)CO)C(=O)c2cccc(NC(=O)c3nc4ccccc4s3)c2O[C@@H]1CN(C)Cc1ccc(C(F)(F)F)cc1 | 61* | 0.2 | -56
C[C@@H]1CN([C@@H](C)CO)C(=O)Cc2cc(N(C)C)ccc2O[C@@H]1CN(C)Cc1ccc(C(=O)Nc2ccccc2N)cc1 | 50 | -0.31 | -17
CC(=O)Oc1ccc2c(=O)c(Oc3ccc(Cl)cc3)c(C)oc2c1 | . | -0.031 | .
C[C@H](CO)N1C[C@H](C)[C@@H](CN(C)Cc2ccc(-c3ccccc3)cc2)Oc2ccc(NS(=O)(=O)c3ccccc3)cc2C1=O | 41* | -0.12 | .
CC1=CC(C)C2(COC(=O)Nc3ccccc3)COC(c3cccnc3)C1C2C (stereo not drawn) | . | -0.33 | .
COc1cc(/C=N/NC(=O)c2ccccc2O)c(Br)cc1O | 2 | -0.096 | -73
C[C@@H]1CN([C@H](C)CO)C(=O)Cc2cc(NC(=O)C3CCCCC3)ccc2O[C@@H]1CN(C)Cc1ccc(C(=O)Nc2ccccc2N)cc1 | 54 | -0.58 | -13
Cc1ccc(S(=O)(=O)Nc2cccc3c2O[C@H](CN(C)Cc2ccc(Oc4ccccc4)cc2)[C@@H](C)CN([C@H](C)CO)C3=O)cc1 | 48 | 19* | -11
O=C(CCCCCCC(=O)Nc1ccccc1O)N/N=C/c1ccc(F)c(Oc2ccccc2)c1 | 19 | -0.29 | -3
COc1ccc(S(=O)(=O)Nc2ccc3c(c2)CC(=O)N([C@H](C)CO)C[C@H](C)[C@H](CN(C)Cc2ccc(Cl)c(Cl)c2)O3)cc1 | 40 | 0.023 | 0
CC(C)(C)OC(=O)NC1(/C=N/NC(=O)c2ccc(C(=O)NO)cc2)CCCC1 | -14 | 0.4 | 17
C[C@H](CO)N1C[C@H](C)[C@H](CN(C)C)Oc2ncc(-c3cccc(C(F)(F)F)c3)cc2C1=O | 81* | -0.41 | .
O=C(O)CCCCCCC(=O)N/N=C/c1cc(Br)ccc1O | -11 | 0.094 | 11
C[C@@H]1CCCCO[C@H](CN(C)CC2CCCCC2)[C@@H](C)CN([C@H](C)CO)C(=O)c2cc(NC(=O)c3ccncc3)ccc2O1 | -2 | 6.4* | -2
C[C@H]1CN([C@@H](C)CO)C(=O)Cc2cc(N(C)C)ccc2O[C@H]1CN(C)Cc1ccc(Oc2ccccc2)cc1 | 76* | 0.42 | -22
CC(C)NC(=O)Nc1ccc2c(c1)C(=O)N([C@H](C)CO)C[C@H](C)[C@H](CN(C)Cc1ccc(C(F)(F)F)cc1)OCCCC[C@@H](C)O2 | 5 | 0.099 | 15
C[C@@H]1CC[C@]2(C(=O)O[C@@H]3O[C@H](CO)[C@@H](O)[C@H](O)[C@H]3O)CC[C@]3(C(=O)O)C(=CCC4[C@@]5(C)CC[C@H](OC6OC[C@@H](O)[C@H](O)[C@H]6O)C(C)(C)C5CC[C@]43C)C2[C@H]1C (stereo partly drawn) | . | 0.47 | .
C[C@H](CO)N1C[C@H](C)[C@H](CN(C)Cc2ccc3c(c2)OCO3)Oc2ncc(-c3ccc(F)cc3)cc2C1=O | 19 | -0.24 | .
